Key:
Format in all cases: cell-based
GT1-1 [1] = test: Inhibition of prazosin uptake at transport-P transporter protein in mouse GT1-1 cells at 100 uM relative to desipramine
GT1-1 [2] = test: Activation of [3H]prazosin uptake at transport-P transporter protein in mouse GT1-1 cells at 1 uM relative to control
How it was run: (§1)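 GT1-1 GnRH neurones grown in DMEM/Ham's F-12 (1:1) with 10% FBS, plated on poly-D-lysine/laminin-coated wells and used after 2–4 days in culture. Intact cells washed, then incubated 60 min at 37 °C with tracer [³H]prazosin 2 × 10^-10 M plus test compound. Plates iced, washed at 0 °C, solubilised in SDS/NaOH. Radioactivity counted by scintillation and normalised to protein (BCA). Result given as % activation of tracer uptake.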

GT1-1 [3] = test: Activation of [3H]prazosin uptake at transport-P transporter protein in mouse GT1-1 cells at 10 uM relative to control; how it was run: as §1
GT1-1 [4] = test: Activation of [3H]prazosin uptake at transport-P transporter protein in mouse GT1-1 cells at 100 uM relative to control; how it was run: as §1
[5] = Inhibition of prazosin uptake at transport-P transporter protein in mouse GT1-1 cells
How it was run: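 GT1-1 GnRH neurones were grown on poly-D-lysine/laminin and uptake was run on intact cells after 2–4 days. Incubation was 60 min at 37 °C in DMEM/25 mM Hepes/0.5 mM ascorbate, pH 7.4, with [³H]prazosin 2 × 10^-10 M, unlabelled prazosin 10^-6 M and test compound. Cell-associated radioactivity was normalised to protein. IC50 was taken from concentration–response curves, in triplicate, with each experiment done twice.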

IC50 [5] [µM]	SMILES	inhibition (GT1-1 [1]) [%]	Activity (GT1-1 [2]) [%]	Activity (GT1-1 [3]) [%]	Activity (GT1-1 [4]) [%]
–	Nc1nc(N2CCN(C(=O)c3ccccc3)CC2)nc2ccccc12	73	0	0	0
–	COc1cc2nc(NCCN3CCCCC3)nc(N)c2cc1OC	52	13	29	37
–	COc1cc2nc(N3CCN(C(=O)c4ccco4)CC3)nc(N)c2cc1OC	–	127	–	–
–	COc1cc2nc(N3CCN(C(=O)c4ccccc4)CC3)nc(N)c2cc1OC	63	0	40	47
5.2	COc1cc2nc(N3CCN(c4ccccc4)CC3)nc(N)c2cc1OC	93	0	13	0
–	COc1cc2nc(N3CCN(C(=O)c4ccco4)CC3)nc(NC(C)=O)c2cc1OC	0	0	35	206
–	CNc1nc(N2CCN(C(=O)c3ccco3)CC2)nc2cc(OC)c(OC)cc12	0	0	55	229
–	COc1cc2nc(N3CCC(C)CC3)nc(N)c2cc1OC	85	0	13	0
–	COc1cc2nc(N3CCN(C(=O)C4CCCO4)CC3)nc(N)c2cc1OC (racemic)	41	0	0	38
–	COc1cc2nc(N3CCN(C(C)=O)CC3)nc(N)c2cc1OC	37	0	0	61
81	COc1cc2nc(N3CCN(C(=O)c4ccco4)CC3)nc(N3CCOCC3)c2cc1OC	61	0	0	0
–	Nc1nc(N2CCN(C(=O)c3ccco3)CC2)nc2ccccc12	64	0	0	22
–	COc1cc2cnc(N3CCN(C(=O)c4ccco4)CC3)nc2cc1OC	5	0	0	0
4.5	COc1cc2nc(N3CCN(C(=O)c4ccco4)CC3)nc(Nc3ccccc3)c2cc1OC	80	0	0	0
–	COc1cc2nc(N3CCN(C(=O)c4cccs4)CC3)nc(N)c2cc1OC	–	57	161	–
0.19	c1cc2c(cc1OCCCCCN1CCCC1)CCCC2	–	–	–	–
0.46	c1ccc(OCCCN2CCCC2)cc1	–	–	–	–
–	COc1cc2nc(N3CCN(C(=O)c4ccco4)CC3)nc(O)c2cc1OC	0	0	0	0
–	Nc1nc(N2CCN(C(=O)c3ccco3)CC2)nc2cc3c(cc12)OCCO3	42	0	74	163
–	COc1cc2nc(N3CCCN(C(=O)c4ccco4)CC3)nc(N)c2cc1OC	82	0	31	0
–	COc1cc2nc(NCc3ccco3)nc(N)c2cc1OC	71	26	43	0
–	COc1cc2nc(N3CCN(C(=O)C(F)(F)F)CC3)nc(N)c2cc1OC	31	0	0	26
80	CCN(CC)c1nc(N2CCN(C(=O)c3ccco3)CC2)nc2cc(OC)c(OC)cc12	55	0	0	0
5.4	COc1cc2nc(N3CCN(C(=O)c4ccco4)CC3)nc(NCc3ccccc3)c2cc1OC	69	0	0	0
–	COc1cc2nc(N3CCN(C(=O)OCc4ccccc4)CC3)nc(N)c2cc1OC	75	0	6	0
